From ChEMBL document CHEMBL4130562, “Design, Synthesis, and Antibacterial Evaluation of Oxazolidinones with Fused Heterocyclic C-Ring Substructure” (ACS Med Chem Lett, 2017)
In brackets after ≈: the same amount, converted by molar mass.

What was measured:
Staphylococcus aureus [1] = assay: Antibacterial activity against Staphylococcus aureus ATCC 6538P by microbroth dilution method; assay type: functional
Staphylococcus aureus [2] = assay: Antibacterial activity against Staphylococcus aureus ATCC 33591 by microbroth dilution method; assay type: functional
Staphylococcus aureus [3] = assay: Antibacterial activity against Staphylococcus aureus ATCC 29213 by microbroth dilution method; assay type: functional
Staphylococcus aureus [4] = assay: Antibacterial activity against methicillin-resistant Staphylococcus aureus 1201984 by microbroth dilution method; assay type: functional
Staphylococcus aureus [5] = assay: Antibacterial activity against linezolid-resistant Staphylococcus aureus by microbroth dilution method; assay type: functional
Enterococcus faecalis = assay: Antibacterial activity against Enterococcus faecalis ATCC 29212 by microbroth dilution method; assay type: functional
Enterococcus faecium = assay: Antibacterial activity against Enterococcus faecium 19434 by microbroth dilution method; assay type: functional
Streptococcus pneumoniae = assay: Antibacterial activity against Streptococcus pneumoniae 55143 by microbroth dilution method; assay type: functional
Streptococcus pyogenes = assay: Antibacterial activity against Streptococcus pyogenes ATCC 19615 by microbroth dilution method; assay type: functional
[6] = system: Staphylococcus epidermidis; assay: Antibacterial activity against Staphylococcus epidermidis ATCC 14990 by microbroth dilution method; assay type: functional
Haemophilus influenzae = assay: Antibacterial activity against Haemophilus influenzae ATCC 49247 by microbroth dilution method; assay type: functional
[7] = Solubility in pH 1.2 buffer; assay type: physicochemical
Outline: (§1)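 Aqueous solubility was measured in buffers at pH 1.2 and pH 6.8 and reported in μg/mL.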

[8] = Solubility in pH 6.8 buffer; assay type: physicochemical; outline: as §1
[9] = Lipophilicity, log D of the compound at pH 7.4; assay type: physicochemical; settings: buffer
CYP1A2 = target: T1, CYP1A2 (Homo sapiens, UniProt P05177); assay: Inhibition of CYP1A2 (unknown origin) at 10 uM; assay type: ADME
T1 sequence (P05177 whole entry): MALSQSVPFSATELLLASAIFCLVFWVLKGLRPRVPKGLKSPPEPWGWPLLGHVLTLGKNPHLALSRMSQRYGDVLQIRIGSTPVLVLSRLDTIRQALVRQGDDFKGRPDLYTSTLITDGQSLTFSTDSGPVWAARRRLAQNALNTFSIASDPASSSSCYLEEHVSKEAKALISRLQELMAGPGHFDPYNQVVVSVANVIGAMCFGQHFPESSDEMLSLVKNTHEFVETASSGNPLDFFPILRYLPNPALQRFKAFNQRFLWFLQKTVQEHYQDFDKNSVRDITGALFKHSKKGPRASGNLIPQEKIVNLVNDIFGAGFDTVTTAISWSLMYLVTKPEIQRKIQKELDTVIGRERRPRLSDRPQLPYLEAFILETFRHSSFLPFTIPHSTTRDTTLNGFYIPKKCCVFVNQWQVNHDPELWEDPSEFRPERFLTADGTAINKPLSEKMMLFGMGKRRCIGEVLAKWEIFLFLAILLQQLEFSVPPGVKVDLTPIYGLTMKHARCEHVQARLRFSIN
Outline: (§2)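 Each test compound was tested at a single concentration of 10 μM against CYP1A2, 2C8, 2C9, 2C19, 2D6 and 3A4. Results are reported as percent inhibition.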

CYP2C8 = target: T2, CYP2C8 (Homo sapiens, UniProt P10632); assay: Inhibition of CYP2C8 (unknown origin) at 10 uM; assay type: ADME; outline: as §2
T2 sequence (P10632 whole entry): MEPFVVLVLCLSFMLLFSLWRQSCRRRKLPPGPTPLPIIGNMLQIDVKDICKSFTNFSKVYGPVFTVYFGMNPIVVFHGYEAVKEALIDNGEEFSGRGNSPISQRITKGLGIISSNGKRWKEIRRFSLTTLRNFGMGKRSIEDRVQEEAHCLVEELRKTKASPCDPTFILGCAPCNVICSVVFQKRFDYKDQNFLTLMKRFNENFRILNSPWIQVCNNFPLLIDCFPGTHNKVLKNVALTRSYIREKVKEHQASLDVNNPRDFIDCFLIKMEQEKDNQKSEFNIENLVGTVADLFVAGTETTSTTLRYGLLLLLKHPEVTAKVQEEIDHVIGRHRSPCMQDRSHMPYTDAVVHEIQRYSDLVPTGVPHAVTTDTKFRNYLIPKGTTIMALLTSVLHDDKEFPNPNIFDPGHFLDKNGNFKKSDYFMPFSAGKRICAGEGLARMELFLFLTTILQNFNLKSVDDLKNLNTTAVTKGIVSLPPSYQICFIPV

CYP2C9 = CYP2C9 (Homo sapiens, UniProt P11712); assay: Inhibition of CYP2C9 (unknown origin) at 10 uM; assay type: ADME; outline: as §2
CYP2C19 = CYP2C19 (Homo sapiens, UniProt P33261); assay: Inhibition of CYP2C19 (unknown origin) at 10 uM; assay type: ADME; outline: as §2
CYP2D6 = CYP2D6 (Homo sapiens, UniProt P10635); assay: Inhibition of CYP2D6 (unknown origin) at 10 uM; assay type: ADME; outline: as §2
CYP3A4 = CYP3A4 (Homo sapiens, UniProt P08684); assay: Inhibition of CYP3A4 (unknown origin) at 10 uM; assay type: ADME; outline: as §2
[10] = Metabolic stability in mouse liver microsomes assessed as parent compound remaining level; assay type: ADME, microsome
Outline: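 Compound was incubated with mouse liver microsomes to assess phase I metabolism. Read-out is percent of parent compound remaining.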

Sequence of CYP2D6 (P10635 whole entry): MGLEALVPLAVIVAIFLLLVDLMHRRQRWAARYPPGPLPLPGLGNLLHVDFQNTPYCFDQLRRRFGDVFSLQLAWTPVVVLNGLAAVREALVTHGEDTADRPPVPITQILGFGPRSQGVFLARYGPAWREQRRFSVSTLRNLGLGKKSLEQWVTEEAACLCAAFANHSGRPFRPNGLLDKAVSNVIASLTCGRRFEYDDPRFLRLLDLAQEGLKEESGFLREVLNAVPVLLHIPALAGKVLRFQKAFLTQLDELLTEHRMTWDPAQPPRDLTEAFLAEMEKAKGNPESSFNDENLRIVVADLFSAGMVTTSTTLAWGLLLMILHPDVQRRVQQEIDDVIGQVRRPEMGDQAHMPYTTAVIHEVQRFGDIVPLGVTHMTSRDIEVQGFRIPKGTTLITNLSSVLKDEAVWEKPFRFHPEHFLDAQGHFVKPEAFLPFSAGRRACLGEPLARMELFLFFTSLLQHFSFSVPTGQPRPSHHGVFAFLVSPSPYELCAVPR
Sequence of CYP2C9 (P11712 whole entry): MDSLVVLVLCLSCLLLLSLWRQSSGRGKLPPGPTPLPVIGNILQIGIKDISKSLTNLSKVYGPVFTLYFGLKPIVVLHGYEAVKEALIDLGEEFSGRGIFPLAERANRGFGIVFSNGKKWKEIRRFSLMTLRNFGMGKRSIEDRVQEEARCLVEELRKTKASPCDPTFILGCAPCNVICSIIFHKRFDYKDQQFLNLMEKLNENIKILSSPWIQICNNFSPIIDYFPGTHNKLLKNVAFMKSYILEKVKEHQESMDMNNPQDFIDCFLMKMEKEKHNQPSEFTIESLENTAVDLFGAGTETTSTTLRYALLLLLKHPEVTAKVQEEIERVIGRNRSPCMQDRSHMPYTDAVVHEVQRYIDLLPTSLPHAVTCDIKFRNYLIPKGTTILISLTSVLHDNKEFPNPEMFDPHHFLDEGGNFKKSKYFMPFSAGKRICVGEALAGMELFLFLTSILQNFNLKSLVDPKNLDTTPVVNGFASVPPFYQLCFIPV
Sequence of CYP3A4 (P08684 whole entry): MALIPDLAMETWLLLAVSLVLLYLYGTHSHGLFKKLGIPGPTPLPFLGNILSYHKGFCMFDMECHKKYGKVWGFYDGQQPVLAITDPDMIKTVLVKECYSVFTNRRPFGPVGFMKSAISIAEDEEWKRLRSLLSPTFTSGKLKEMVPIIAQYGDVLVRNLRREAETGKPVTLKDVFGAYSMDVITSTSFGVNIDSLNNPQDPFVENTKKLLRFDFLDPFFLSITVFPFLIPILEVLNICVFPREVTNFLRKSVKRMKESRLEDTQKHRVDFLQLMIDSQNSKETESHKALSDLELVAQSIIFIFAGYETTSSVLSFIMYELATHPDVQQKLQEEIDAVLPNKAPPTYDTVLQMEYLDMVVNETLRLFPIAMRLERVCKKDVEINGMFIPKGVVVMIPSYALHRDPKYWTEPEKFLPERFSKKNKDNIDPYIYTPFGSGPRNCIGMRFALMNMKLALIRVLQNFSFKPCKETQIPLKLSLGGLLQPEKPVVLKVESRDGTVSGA
Sequence of CYP2C19 (P33261 whole entry): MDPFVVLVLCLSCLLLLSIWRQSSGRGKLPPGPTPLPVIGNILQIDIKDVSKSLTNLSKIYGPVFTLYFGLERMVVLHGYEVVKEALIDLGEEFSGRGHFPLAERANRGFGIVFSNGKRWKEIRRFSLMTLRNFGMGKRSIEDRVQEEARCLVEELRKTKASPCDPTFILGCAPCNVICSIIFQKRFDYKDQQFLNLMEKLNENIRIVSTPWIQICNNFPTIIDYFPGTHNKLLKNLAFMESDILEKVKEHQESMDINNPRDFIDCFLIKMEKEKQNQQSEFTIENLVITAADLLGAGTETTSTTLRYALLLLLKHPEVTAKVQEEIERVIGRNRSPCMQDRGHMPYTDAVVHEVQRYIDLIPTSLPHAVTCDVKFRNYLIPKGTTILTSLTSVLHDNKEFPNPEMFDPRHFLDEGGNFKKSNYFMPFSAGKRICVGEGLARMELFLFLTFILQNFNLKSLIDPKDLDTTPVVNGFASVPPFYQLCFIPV

SMILES	MIC (Staphylococcus aureus [1]) [µg/mL]	MIC (Staphylococcus aureus [2]) [µg/mL]	MIC (Staphylococcus aureus [3]) [µg/mL]	MIC (Staphylococcus aureus [4]) [µg/mL]	MIC (Staphylococcus aureus [5]) [µg/mL]	MIC (Enterococcus faecalis) [µg/mL]	MIC (Enterococcus faecium) [µg/mL]	MIC (Streptococcus pneumoniae) [µg/mL]	MIC (Streptococcus pyogenes) [µg/mL]	MIC [6] [µg/mL]	MIC (Haemophilus influenzae) [µg/mL]	also measured
O=C1COc2ccc(-c3ccc(N4C[C@H](CO)OC4=O)cc3F)cc2N1	< 0.06	0.5 (≈ 1.4 µM)	0.125 (≈ 0.349 µM)	0.5 (≈ 1.4 µM)	1 (≈ 2.79 µM)	< 0.06	< 0.06	< 0.06	< 0.06	< 0.06	0.5 (≈ 1.4 µM)	solubility [7]: 4.4 µg/mL (≈ 12.3 µM); solubility [8]: 5.2 µg/mL (≈ 14.5 µM); logD [9]: 1.9; inhibition at 10 µM (CYP1A2): 4%; inhibition at 10 µM (CYP2C8): 0%; inhibition at 10 µM (CYP2C9): 12%; inhibition at 10 µM (CYP2C19): 29%; inhibition at 10 µM (CYP2D6): 4%; inhibition at 10 µM (CYP3A4): 0%; Stability [10]: 113%
CC(=O)NC[C@H]1CN(c2ccc(-c3ccc4c(c3)NC(=O)CO4)c(F)c2)C(=O)O1	0.125 (≈ 0.313 µM)	0.5 (≈ 1.25 µM)	0.125 (≈ 0.313 µM)	0.5 (≈ 1.25 µM)	1 (≈ 2.5 µM)	0.03 (≈ 0.0751 µM)	0.03 (≈ 0.0751 µM)	0.06 (≈ 0.15 µM)	0.06 (≈ 0.15 µM)	0.06 (≈ 0.15 µM)	0.25 (≈ 0.626 µM)	solubility [7]: 22 µg/mL (≈ 55.1 µM); solubility [8]: 15 µg/mL (≈ 37.6 µM); logD [9]: 1.9; inhibition at 10 µM (CYP1A2): 6%; inhibition at 10 µM (CYP2C8): 12%; inhibition at 10 µM (CYP2C9): 13%; inhibition at 10 µM (CYP2C19): 20%; inhibition at 10 µM (CYP2D6): 10%; inhibition at 10 µM (CYP3A4): 0%; Stability [10]: 84%
O=C1COc2ccc(-c3ccc(N4C[C@H](CNC(=O)C(F)F)OC4=O)cc3F)cc2N1	0.125 (≈ 0.287 µM)	0.5 (≈ 1.15 µM)	0.5 (≈ 1.15 µM)	0.5 (≈ 1.15 µM)	4 (≈ 9.19 µM)	0.06 (≈ 0.138 µM)	0.06 (≈ 0.138 µM)	0.25 (≈ 0.574 µM)	0.25 (≈ 0.574 µM)	0.125 (≈ 0.287 µM)	0.5 (≈ 1.15 µM)	–
Cl.NC[C@H]1CN(c2ccc(-c3ccc4c(c3)NC(=O)CO4)c(F)c2)C(=O)O1	4	16	8	8	> 32	8	4	4	4	4	4	–
O=C1O[C@@H](CO)CN1c1ccc(-c2ccc3c(c2)NC(=O)C2(CC2)O3)c(F)c1	< 0.06	0.5 (≈ 1.3 µM)	0.25 (≈ 0.65 µM)	< 0.06	2 (≈ 5.2 µM)	0.125 (≈ 0.325 µM)	< 0.06	0.25 (≈ 0.65 µM)	0.25 (≈ 0.65 µM)	< 0.06	0.5 (≈ 1.3 µM)	–
O=C1COc2ccc(-c3ccc(N4C[C@H](CNC(=O)C5CCC5)OC4=O)cc3F)cc2N1	0.125 (≈ 0.284 µM)	0.5 (≈ 1.14 µM)	0.5 (≈ 1.14 µM)	0.5 (≈ 1.14 µM)	2 (≈ 4.55 µM)	0.06 (≈ 0.137 µM)	0.06 (≈ 0.137 µM)	1 (≈ 2.28 µM)	1 (≈ 2.28 µM)	0.25 (≈ 0.569 µM)	1 (≈ 2.28 µM)	–
O=C1COc2ccc(-c3ccc(N4C[C@H](CO)OC4=O)cc3F)nc2N1	0.125 (≈ 0.348 µM)	0.125 (≈ 0.348 µM)	0.5 (≈ 1.39 µM)	0.25 (≈ 0.696 µM)	4 (≈ 11.1 µM)	0.25 (≈ 0.696 µM)	0.25 (≈ 0.696 µM)	0.25 (≈ 0.696 µM)	0.25 (≈ 0.696 µM)	< 0.06	1 (≈ 2.78 µM)	–
O=C1COc2cccc(-c3ccc(N4C[C@H](CO)OC4=O)cc3F)c2N1	> 32	> 32	> 32	> 32	> 32	> 32	> 32	> 32	> 32	> 32	> 32	–
